Measured values as given in ChEMBL document CHEMBL1132117, “Novel potential agents for human cytomegalovirus infection: synthesis and antiviral activity evaluation of benzothiadiazine dioxide acyclonucleosides” (J Med Chem, 1999).
Values after ≈ are worked out from the molar mass of the structure shown.

What was measured:
[1] = system: Human immunodeficiency virus 1; assay: Concentration of the required to protect CEM cells of Human T-lymphocyte against Cytopathogenicity of HIV-1(III-B) by 50%; assay type: functional, organism-based; settings: Human immunodeficiency virus 1, CCRF-CEM
Method in brief: (§1)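 CEM cells at 4 × 10⁵ cells/mL infected with HIV-1 (IIIB) or HIV-2 (ROD) at ~100 CCID₅₀/mL, then mixed with serial compound dilutions. Giant cell formation scored microscopically after 4 days. Triplicate assays.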

HEL [2] = assay: The minimum cytotoxic concentration was measured on Human Embryonic Lung (HEL) cells; assay type: functional
Method in brief: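 Minimum toxic concentration is the lowest concentration giving a microscopically detectable change in morphology of normal HEL cells. Duplicate assays.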

Human alphaherpesvirus 3 [3] = assay: The concentration required to reduce virus plaque formation by 50% was measured on 07/1 strain of VZV expressing viral thymidine kinase(TK-); assay type: functional, organism-based
Human alphaherpesvirus 3 [4] = assay: The concentration required to reduce virus plaque formation by 50% was measured on YS/Rstrain of VZV expressing viral thymidine kinase(TK-); assay type: functional, organism-based
Human betaherpesvirus 5 [5] = assay: The concentration required to reduce virus plaque formation by 50% was measured on AD-169 strains of human cytomegalovirus; assay type: functional, organism-based
CCRF-CEM = assay: The concentration required to reduce 50% cell viability on CEM cells of Human T-lymphocyte; assay type: functional
Method in brief: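 Uninfected CEM cells exposed to compound dilutions. Triplicate assays.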

Human alphaherpesvirus 3 [6] = assay: The concentration required to reduce virus plaque formation by 50% was measured on OKA strain of VZV expressing viral thymidine kinase(TK+); assay type: functional, organism-based
Human betaherpesvirus 5 [7] = assay: The concentration required to reduce virus plaque formation by 50% was measured on Davis strains of human cytomegalovirus; assay type: functional, organism-based
HEL [8] = assay: The concentration required to reduce cell growth by 50% was measured on Human Embryonic Lung (HEL) cells; assay type: functional
Method in brief: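 HEL fibroblasts seeded at 5 × 10³ cells/well and grown 24 h, then given compound dilutions in duplicate. Cells counted with a Coulter counter after 3 days at 37 °C in 5% CO₂.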

[9] = system: Human immunodeficiency virus 2; assay: Concentration of the required to protect CEM cells of Human T-lymphocyte against Cytopathogenicity of HIV-2 by 50%; assay type: functional, organism-based; settings: Human immunodeficiency virus 2, CCRF-CEM; method in brief: as §1
Human alphaherpesvirus 3 [10] = assay: The concentration required to reduce virus plaque formation by 50% was measured on YS strain of VZV expressing viral thymidine kinase(TK+); assay type: functional, organism-based

Structure (SMILES) | EC50 [1] [µg/mL] | MCC (HEL [2]) [µg/mL] | IC50 (Human alphaherpesvirus 3 [3]) [µg/mL] | IC50 (Human alphaherpesvirus 3 [4]) [µg/mL] | IC50 (Human betaherpesvirus 5 [5]) [µg/mL] | CC50 (CCRF-CEM) [µg/mL] | IC50 (Human alphaherpesvirus 3 [6]) [µg/mL] | IC50 (Human betaherpesvirus 5 [7]) [µg/mL] | CC50 (HEL [8]) [µg/mL] | EC50 [9] [µg/mL] | IC50 (Human alphaherpesvirus 3 [10]) [µg/mL]
O=C1c2ccccc2NS(=O)(=O)N1Cc1ccccc1 | > 200 | 50 | 48 (≈ 166 µM) | > 50 | > 20 | > 200 | > 50 | > 20 | > 50 | > 200 | > 50
O=C1c2ccccc2N(COCc2ccccc2)S(=O)(=O)N1Cc1ccccc1 | > 8 | > 50 | > 5 | > 5 | 8 (≈ 19.6 µM) | 25 (≈ 61.2 µM) | 20 (≈ 49 µM) | 11 (≈ 26.9 µM) | > 50 | > 8 | 20 (≈ 49 µM)
O=C1c2ccccc2N(COCCO)S(=O)(=O)N1Cc1ccccc1 | > 40 | > 50 | 55 (≈ 152 µM) | > 20 | > 20 | 89 (≈ 246 µM) | 43 (≈ 119 µM) | > 50 | 125 (≈ 345 µM) | > 40 | > 50
CC(=O)OCCOCN1C(=O)c2ccccc2NS1(=O)=O | > 200 | > 50 | > 50 | > 50 | > 50 | > 200 | > 50 | > 50 | > 200 | > 200 | > 50
CC(=O)OCCOCN1c2ccccc2C(=O)NS1(=O)=O | > 200 | > 50 | > 50 | > 50 | > 50 | > 200 | > 50 | > 50 | > 200 | > 200 | > 50
CC(=O)OCCOCN1c2ccccc2C(=O)N(Cc2ccccc2)S1(=O)=O | > 40 | 50 | 44 (≈ 109 µM) | > 20 | > 20 | 103 (≈ 255 µM) | 42 (≈ 104 µM) | > 50 | 100 (≈ 247 µM) | > 40 | > 50
O=C1NS(=O)(=O)N(COCCO)c2ccccc21 | > 40 | > 50 | > 50 | > 50 | > 50 | 15 (≈ 55.1 µM) | > 50 | > 50 | 112 (≈ 411 µM) | > 40 | > 50
O=C(OCCOCN1c2ccccc2C(=O)N(Cc2ccccc2)S1(=O)=O)c1ccccc1 | > 40 | 50 | > 20 | 12 (≈ 25.7 µM) | 13 (≈ 27.9 µM) | 100 (≈ 214 µM) | > 20 | > 20 | 17 (≈ 36.4 µM) | > 40 | > 20
C#CCOCN1c2ccccc2C(=O)N(Cc2ccccc2)S1(=O)=O | > 8 | 50 | 11 (≈ 30.9 µM) | 13 (≈ 36.5 µM) | 12 (≈ 33.7 µM) | 23 (≈ 64.5 µM) | 21 (≈ 58.9 µM) | 12 (≈ 33.7 µM) | > 50 | > 8 | 24 (≈ 67.3 µM)
O=C1NS(=O)(=O)N(COCc2ccccc2)c2ccccc21 | > 40 | > 50 | > 50 | > 50 | > 50 | > 200 | > 50 | > 50 | > 50 | > 40 | > 50
O=C1c2ccccc2N(Cc2ccccc2)S(=O)(=O)N1COCc1ccccc1 | 15 (≈ 36.7 µM) | 20 | > 5 | 3 (≈ 7.34 µM) | 3.5 (≈ 8.57 µM) | 100 (≈ 245 µM) | > 5 | 3.7 (≈ 9.06 µM) | > 40 | 20 (≈ 49 µM) | > 5
O=C1c2ccccc2NS(=O)(=O)N1COCCO | > 40 | > 50 | > 50 | > 50 | > 50 | > 200 | > 50 | > 50 | 160 (≈ 588 µM) | > 40 | > 50
Nc1nc2c(ncn2COC(CO)CO)c(=O)[nH]1 [GANCICLOVIR] | – | > 50 | – | – | 1.2 (≈ 4.7 µM) | – | – | 1.9 (≈ 7.44 µM) | > 50 | – | –
Nc1nc2c(ncn2COCCO)c(=O)[nH]1 [ACYCLOVIR] | – | > 50 | – | – | – | – | – | – | > 200 | – | –
CCCOCN1c2ccccc2C(=O)NS1(=O)=O | > 40 | > 50 | > 50 | > 50 | > 50 | > 200 | > 50 | > 50 | > 50 | > 40 | > 50
